From ChEMBL document CHEMBL1134674, “Acetylcholinesterase inhibitors: SAR and kinetic studies on omega-[N-methyl-N-(3-alkylcarbamoyloxyphenyl)methyl]aminoalkoxyaryl derivatives” (J Med Chem, 2001)

How the values were obtained:
[1] = target: Cholinesterase (Homo sapiens, UniProt P06276); assay: In vitro inhibition of human serum Butyrylcholinesterase.
[2] = target: Acetylcholinesterase (Homo sapiens, UniProt P22303); assay: In vitro inhibition of human erythrocyte Acetylcholinesterase.
[3] = Compound was evaluated for rate constant (K3); type: ADME
[4] = Compound was evaluated for rate constant (K5); type: ADME
[5] = Compound was evaluated for equilibrium constant; type: ADME
Summary of the method: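 Stopped-time carbamoylation assay with human erythrocyte AChE and inhibitor at five concentrations in pH 8.0 assay buffer at 37 °C. After a few minutes, residual ATCh hydrolysis was read at 412 nm against a parallel no-inhibitor control. Fit R = R0·exp(−kobs·t) + R∞ gave kobs; KC came from the slope/intercept ratio of double-reciprocal kobs versus [I] plots.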

Chain of Acetylcholinesterase (P22303 whole entry): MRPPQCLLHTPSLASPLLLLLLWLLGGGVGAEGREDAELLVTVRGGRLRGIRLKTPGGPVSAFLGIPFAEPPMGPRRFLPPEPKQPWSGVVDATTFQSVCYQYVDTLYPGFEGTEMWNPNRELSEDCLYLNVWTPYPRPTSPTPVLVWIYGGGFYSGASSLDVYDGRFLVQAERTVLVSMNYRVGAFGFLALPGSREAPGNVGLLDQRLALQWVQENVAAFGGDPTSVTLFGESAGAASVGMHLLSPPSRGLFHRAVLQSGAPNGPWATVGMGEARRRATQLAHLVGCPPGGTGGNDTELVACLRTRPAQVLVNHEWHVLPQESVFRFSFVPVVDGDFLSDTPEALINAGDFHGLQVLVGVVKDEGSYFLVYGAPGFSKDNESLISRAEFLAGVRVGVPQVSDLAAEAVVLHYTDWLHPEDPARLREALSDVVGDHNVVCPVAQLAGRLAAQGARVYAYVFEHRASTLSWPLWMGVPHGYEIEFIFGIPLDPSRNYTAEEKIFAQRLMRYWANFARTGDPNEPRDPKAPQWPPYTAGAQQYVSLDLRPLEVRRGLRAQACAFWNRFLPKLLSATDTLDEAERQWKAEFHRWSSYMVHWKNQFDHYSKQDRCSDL
Chain of Cholinesterase (P06276 whole entry): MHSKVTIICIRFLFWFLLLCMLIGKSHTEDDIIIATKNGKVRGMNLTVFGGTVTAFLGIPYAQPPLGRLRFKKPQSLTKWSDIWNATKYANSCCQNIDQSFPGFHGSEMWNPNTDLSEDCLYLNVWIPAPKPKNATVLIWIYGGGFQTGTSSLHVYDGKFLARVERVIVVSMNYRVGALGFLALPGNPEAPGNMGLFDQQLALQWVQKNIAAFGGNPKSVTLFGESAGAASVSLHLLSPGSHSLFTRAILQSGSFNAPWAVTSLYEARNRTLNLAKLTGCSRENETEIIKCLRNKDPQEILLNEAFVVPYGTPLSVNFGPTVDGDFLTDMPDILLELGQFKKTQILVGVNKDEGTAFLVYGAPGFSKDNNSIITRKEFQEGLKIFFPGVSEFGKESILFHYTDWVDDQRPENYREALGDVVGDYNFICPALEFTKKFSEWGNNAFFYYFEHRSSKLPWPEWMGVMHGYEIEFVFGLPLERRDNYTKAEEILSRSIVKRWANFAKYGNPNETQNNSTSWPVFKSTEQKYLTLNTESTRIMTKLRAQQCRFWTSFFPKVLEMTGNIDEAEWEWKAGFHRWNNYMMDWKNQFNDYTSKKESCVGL

Row | SMILES | IC50 [1] [nM] | IC50 [2] [nM] | K3 [3] [min⁻¹] | K5 [4] [h⁻¹] | Kc [5] [nM]
1 | CNC(=O)Oc1cccc(CN(C)CCCOc2ccc(-c3ccccc3)cc2)c1 | 42.6 | 54.6 |  |  | 
2 | CNC(=O)Oc1cccc(CN(C)CCCCCCOc2ccc3c(=O)c4ccccc4oc3c2)c1 | 13.9 | 1.4 | 2.3 | 0.77 | 6.4
3 | CN(CCCOc1ccc2c(=O)c3ccccc3oc2c1)Cc1cccc(OC(=O)NCCCCCCCCN2CCOCC2)c1 | 3.9 | 27.4 |  |  | 
4 | CN(CCCOc1ccc2c(=O)c3ccccc3oc2c1)Cc1cccc(OC(=O)NCCCCCCCCCN2CCOCC2)c1 |  | 29.3 |  |  | 
5 | CN(CCCOc1ccc2c(=O)c3ccccc3oc2c1)Cc1cccc(OC(=O)NCCCCCCCN2CCOCC2)c1 | 4.9 | 26.2 | 0.11 |  | 27.2
6 | CN(CCCOc1ccc2c(=O)c3ccccc3oc2c1)Cc1cccc(OC(=O)NCCCCCCN2CCOCC2)c1 | 7.5 | 21.1 |  |  | 
7 | CNC(=O)Oc1cccc(CN(C)CCCOc2ccccc2)c1 | 24.8 | 79.6 |  |  | 
8 | CNC(=O)Oc1ccc2c(c1)CN(CCCOc1ccc3c(=O)c4ccccc4oc3c1)CC2 | 34.1 | 12.4 |  |  | 
9 | CNC(=O)Oc1cccc(CN(C)CCCOc2ccc3ccccc3c2)c1 | 205 | 82.6 |  |  | 
10 | CNC(=O)Oc1cccc(CN(C)CCCCCCCCCOc2ccc3c(=O)c4ccccc4oc3c2)c1 | 48.3 | 11.7 |  |  | 
11 | CNC(=O)Oc1cccc(CN(C)CCCCCCCOc2ccc3c(=O)c4ccccc4oc3c2)c1 | 16.5 | 0.32 |  |  | 
12 | CNC(=O)Oc1cccc(CN(C)CCCOc2cccc(Cc3ccccc3)c2)c1 | 22.1 |  |  |  | 
13 | CNC(=O)Oc1cccc(CN(C)CCCOc2ccc(C(=O)c3ccccc3)cc2)c1 | 24.5 | 5.4 |  |  | 
14 | CNC(=O)Oc1cccc(CN(C)CCCCCCCCCCOc2ccc3c(=O)c4ccccc4oc3c2)c1 | 31.6 | 21.8 |  |  | 
15 | CNC(=O)Oc1cccc(CN(C)CC#CCOc2ccc3c(=O)c4ccccc4oc3c2)c1 | 529 | 210 |  |  | 
16 | CNC(=O)Oc1cccc(CN(C)CCCCCCCCOc2ccc3c(=O)c4ccccc4oc3c2)c1 | 25.2 | 6.8 |  |  | 
17 | CNC(=O)Oc1ccc2c(c1)[C@]1(C)CCN(C)[C@@H]1N2C [PHYSOSTIGMINE] |  |  | 0.41 | 0.43 | 33.5
